Source: ChEMBL document CHEMBL1123436, “Comparative toxicities and analgesic activities of three monomethylated analogues of acetaminophen” (J Med Chem, 1986)

Key:
[1] = test system: Mus musculus; assay: Urinary Metabolic (3-(methylthio)acetaminophen) profile in the mouse 24 h after dose of 3 mmol/kg of the compound; format: ADME, organism-based, Urine; conditions: in vivo
[2] = test system: Mus musculus; assay: Urinary Metabolic (acetaminophen-3-mecapturate) profile in the mouse 24 hr after dose of 3 mmol/kg of the compound; format: ADME, organism-based, Urine; conditions: in vivo
[3] = test system: Mus musculus; assay: Urinary Metabolic (3-cysteinnylacetaminophen) profile in the mouse 24 hr after dose of 3 mmol/kg of the compound; format: ADME, organism-based, Urine; conditions: in vivo
[4] = test system: Mus musculus; assay: Urinary Metabolic (3-hydroxyacetaminophen) profile in the mouse 24 h after dose of 3 mmol/kg of the compound; format: ADME, organism-based, Urine; conditions: in vivo
[5] = test system: Mus musculus; assay: Time course of Distribution of Radioactivity in Mice Liver after 3 mmol/kg dose of the Compound after 3 h; format: ADME, organism-based; conditions: in vivo
Procedure, shortened: (§1)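 Groups of 12 mice given [acetyl-14C]-labelled drug ip, 3 mmol/kg (0.45 mCi/mmol), housed individually with urine/feces separation. Four killed at each of 1, 3 and 24 h by exsanguination. Tissues (~100 mg) digested in Soluene 350; blood digested and peroxide-bleached; feces freeze-dried, rehydrated, digested and bleached. Scintillation counting; nmol equiv/mg tissue or per mL blood/urine, means ± SE (N = 4).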

[6] = test system: Mus musculus; assay: Time course of Distribution of Radioactivity in Mice kidney after 3 mmol/kg dose of the Compound after 1 h; format: ADME, organism-based; conditions: in vivo; procedure, shortened: as §1
[7] = test system: Mus musculus; assay: Time course of Distribution of Radioactivity in Mice kidney after 3 mmol/kg dose of the Compound after 24 h; format: ADME, organism-based; conditions: in vivo; procedure, shortened: as §1
[8] = test system: Mus musculus; assay: Time course of Distribution of Radioactivity in Mice kidney after 3 mmol/kg dose of the Compound after 3 h; format: ADME, organism-based; conditions: in vivo; procedure, shortened: as §1
[9] = test system: Mus musculus; assay: Urinary Metabolic (3-methoxyacetaminophen) profile in the mouse 24 hr after dose of 3 mmol/kg of the compound; format: ADME, organism-based, Urine; conditions: in vivo
[10] = test system: Mus musculus; assay: Urinary Metabolic (Acetaminophen) profile in the mouse 24 h after dose of 3 mmol/kg of the compound; format: ADME, organism-based, Urine; conditions: in vivo
[11] = test system: Mus musculus; assay: Time course of Distribution of Radioactivity in Mice brain after 3 mmol/kg dose of the Compound after 1 h; format: ADME, organism-based; conditions: in vivo; procedure, shortened: as §1
[12] = test system: Mus musculus; assay: Time course of Distribution of Radioactivity in Mice brain after 3 mmol/kg dose of the Compound after 24 h; format: ADME, organism-based; conditions: in vivo; procedure, shortened: as §1
[13] = test system: Mus musculus; assay: Time course of Distribution of Radioactivity in Mice brain after 3 mmol/kg dose of the Compound after 3 h; format: ADME, organism-based; conditions: in vivo; procedure, shortened: as §1
[14] = test system: Mus musculus; assay: Time course of Distribution of Radioactivity in Mice feces after 3 mmol/kg dose of the Compound after 1 hr; format: ADME, organism-based; conditions: in vivo; procedure, shortened: as §1
[15] = test system: Mus musculus; assay: Time course of Distribution of Radioactivity in Mice feces after 3 mmol/kg dose of the Compound after 24 h; format: ADME, organism-based; conditions: in vivo; procedure, shortened: as §1
[16] = test system: Mus musculus; assay: Time course of Distribution of Radioactivity in Mice feces after 3 mmol/kg dose of the Compound after 3 h; format: ADME, organism-based; conditions: in vivo; procedure, shortened: as §1
[17] = test system: Mus musculus; assay: Time course of Distribution of Radioactivity in Mice intestine after 3 mmol/kg dose of the Compound after 24 h; format: ADME, organism-based; conditions: in vivo; procedure, shortened: as §1
[18] = test system: Mus musculus; assay: Time course of Distribution of Radioactivity in Mice intestine after 3 mmol/kg dose of the Compound after 3 h; format: ADME, organism-based; conditions: in vivo; procedure, shortened: as §1
[19] = test system: Mus musculus; assay: Time course of Distribution of Radioactivity in Mice intestine after 3 mmol/kg dose of the Compound after 1 h; format: ADME, organism-based; conditions: in vivo; procedure, shortened: as §1
[20] = test system: Mus musculus; assay: Time course of Distribution of Radioactivity in Mice lungs/heart after 3 mmol/kg dose of the Compound after 1 h; format: ADME, organism-based, Lung; conditions: in vivo; procedure, shortened: as §1
[21] = test system: Mus musculus; assay: Time course of Distribution of Radioactivity in Mice lungs/heart after 3 mmol/kg dose of the Compound after 24 h; format: ADME, organism-based, Lung; conditions: in vivo; procedure, shortened: as §1
[22] = test system: Mus musculus; assay: Time course of Distribution of Radioactivity in Mice lungs/heart after 3 mmol/kg dose of the Compound after 3 h; format: ADME, organism-based, Lung; conditions: in vivo; procedure, shortened: as §1
[23] = test system: Mus musculus; assay: Time course of Distribution of Radioactivity in Mice spleen after 3 mmol/kg dose of the Compound after 1 h; format: ADME, organism-based; conditions: in vivo; procedure, shortened: as §1
[24] = test system: Mus musculus; assay: Time course of Distribution of Radioactivity in Mice spleen after 3 mmol/kg dose of the Compound after 24 h; format: ADME, organism-based; conditions: in vivo; procedure, shortened: as §1
[25] = test system: Mus musculus; assay: Time course of Distribution of Radioactivity in Mice spleen after 3 mmol/kg dose of the Compound after 3 h; format: ADME, organism-based; conditions: in vivo; procedure, shortened: as §1
[26] = test system: Mus musculus; assay: Time course of Distribution of Radioactivity in Mice stomach after 3 mmol/kg dose of the Compound after 1 h; format: ADME, organism-based; conditions: in vivo; procedure, shortened: as §1
[27] = test system: Mus musculus; assay: Time course of Distribution of Radioactivity in Mice stomach after 3 mmol/kg dose of the Compound after 24 h; format: ADME, organism-based; conditions: in vivo; procedure, shortened: as §1
[28] = test system: Mus musculus; assay: Time course of Distribution of Radioactivity in Mice Liver after 3 mmol/kg dose of the Compound after 1 h; format: ADME, organism-based; conditions: in vivo; procedure, shortened: as §1
[29] = test system: Mus musculus; assay: Time course of Distribution of Radioactivity in Mice Urine after 3 mmol/kg dose of the Compound after 1 h; format: ADME, organism-based; conditions: in vivo; procedure, shortened: as §1
[30] = test system: Mus musculus; assay: Time course of Distribution of Radioactivity in Mice Urine after 3 mmol/kg dose of the Compound after 24 h; format: ADME, organism-based; conditions: in vivo; procedure, shortened: as §1
[31] = test system: Mus musculus; assay: Time course of Distribution of Radioactivity in Mice Urine after 3 mmol/kg dose of the Compound after 3 h; format: ADME, organism-based; conditions: in vivo; procedure, shortened: as §1
[32] = test system: Mus musculus; assay: Time course of Distribution of Radioactivity in Mice blood after 3 mmol/kg dose of the Compound after 1 h; format: ADME, organism-based; conditions: in vivo; procedure, shortened: as §1
[33] = test system: Mus musculus; assay: Time course of Distribution of Radioactivity in Mice blood after 3 mmol/kg dose of the Compound after 24 h; format: ADME, organism-based; conditions: in vivo; procedure, shortened: as §1
[34] = species: Mus musculus; assay: Analgesic activity determined in mice using the Bradykinin-induced Writhing test; format: functional
Procedure, shortened: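 Male CD1 mice (15–20 g), test drug given orally 15 min before bradykinin ip (4 μg in 0.2 mL sterile water), then a second bradykinin injection (0.2 μg/0.1 mL) 15 min later. Writhing was scored over the next 10 min, with control groups of 10 mice. ED50 was derived by log-probit analysis from at least five doses, with 95% limits.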

[35] = test system: Mus musculus; assay: (§2) Hepatotoxicity in Swiss-Webster Mice Caused by compound at 400 mg/kg (i.p.) dose; format: functional; conditions: route intraperitoneal
Procedure, shortened: (§3)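 Male Swiss-Webster mice (20 g), groups of 10, were given a single ip dose of drug in saline with no pretreatment. Survivors were decapitated at 24 h and counted. Plasma ALT was measured, and liver sections (formalin-fixed, paraffin, H&E) were scored for necrosis severity in survivors. Values are means ± SE.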

[36] = test system: Mus musculus; assay: (§4) Hepatotoxicity in Swiss-Webster Mice Caused by compound at 750 mg/kg (i.p.) dose; format: functional; conditions: route intraperitoneal; procedure, shortened: as §3
[37] = test system: Mus musculus; assay: Hepatotoxicity in Swiss-Webster Mice Caused by compound at 400 mg/kg (i.p.) dose; 8/10; format: functional; conditions: route intraperitoneal; procedure, shortened: as §3
[38] = test system: Mus musculus; assay: as §2; format: functional, organism-based; parameters: dose 400 mg/kg; procedure, shortened: as §3
[39] = test system: Mus musculus; assay: as §4; format: functional, organism-based; parameters: dose 750 mg/kg; procedure, shortened: as §3
[40] = test system: Mus musculus; assay: Hepatotoxicity in Swiss-Webster Mice Caused by compound at 750 mg/kg (i.p.) dose; 4/10; format: functional; conditions: route intraperitoneal; procedure, shortened: as §3
[41] = test system: Mus musculus; assay: Time course of Distribution of Radioactivity in Mice blood after 3 mmol/kg dose of the Compound after 3 h; format: ADME, organism-based; conditions: in vivo; procedure, shortened: as §1
[42] = test system: Mus musculus; assay: Time course of Distribution of Radioactivity in Mice stomach after 3 mmol/kg dose of the Compound after 3 h; format: ADME, organism-based; conditions: in vivo; procedure, shortened: as §1
[43] = test system: Mus musculus; assay: Time course of Distribution of Radioactivity in Mice Liver after 3 mmol/kg dose of the Compound after 24 h; format: ADME, organism-based; conditions: in vivo; procedure, shortened: as §1

Structure (SMILES): CC(=O)Nc1ccc(O)cc1 [ACETAMINOPHEN]
- Administered dose [1]: 2.3%
- Administered dose [2]: 2%
- Administered dose [3]: 18.5%
- Administered dose [4]: 0.4%
- Radioactivity [5]: 0.73 nM equiv (mg of tissue)-1
- Radioactivity [6]: 2.45 nM equiv (mg of tissue)-1
- Radioactivity [7]: 0.21 nM equiv (mg of tissue)-1
- Radioactivity [8]: 1.19 nM equiv (mg of tissue)-1
- Administered dose [9]: 1.1%
- Administered dose [10]: 68.8%
- Radioactivity [11]: 1.22 nM equiv (mg of tissue)-1
- Radioactivity [12]: 0.05 nM equiv (mg of tissue)-1
- Radioactivity [13]: 0.24 nM equiv (mg of tissue)-1
- Radioactivity [14]: 0.09 nM equiv mg-1
- Radioactivity [15]: 15.3 nM equiv mg-1
- Radioactivity [16]: 1.52 nM equiv mg-1
- Radioactivity [17]: 0.92 nM equiv (mg of tissue)-1
- Radioactivity [18]: 1.08 nM equiv (mg of tissue)-1
- Radioactivity [19]: 2.19 nM equiv (mg of tissue)-1
- Radioactivity [20]: 1.13 nM equiv (mg of tissue)-1
- Radioactivity [21]: 0.11 nM equiv (mg of tissue)-1
- Radioactivity [22]: 0.2 nM equiv (mg of tissue)-1
- Radioactivity [23]: 1.55 nM equiv (mg of tissue)-1
- Radioactivity [24]: 0.04 nM equiv (mg of tissue)-1
- Radioactivity [25]: 0.29 nM equiv (mg of tissue)-1
- Radioactivity [26]: 1.13 nM equiv (mg of tissue)-1
- Radioactivity [27]: 0.15 nM equiv (mg of tissue)-1
- Radioactivity [28]: 2.89 nM equiv (mg of tissue)-1
- Radioactivity [29]: 12.4 nM equiv (ml of urine)-1
- Radioactivity [30]: 6005 nM equiv (ml of urine)-1
- Radioactivity [31]: 3880 nM equiv (ml of urine)-1
- Radioactivity [32]: 1605 nM equiv (ml of blood)-1
- Radioactivity [33]: 19.2 nM equiv (ml of blood)-1
- ED50 [34]: 84.3 mg/kg
- Hepatic necrosis in survivors [35]: 1.13
- Hepatic necrosis in survivors [36]: 3.25
- Survivors at 24 h [37]: 8
- Plasma ALT at 24 h [38]: 1550 mU ml-1
- Plasma ALT at 24 h [39]: 4030 mU ml-1
- Survivors at 24 h [40]: 4
- Radioactivity [41]: 544 nM equiv (ml of blood)-1
- Radioactivity [42]: 0.71 nM equiv (mg of tissue)-1
- Radioactivity [43]: 0.58 nM equiv (mg of tissue)-1
